PRMT1 FP inh – PRMT1 methyltransferase inhibitors, primary screen, biochemical, fluorescence polarization | recombinant PRMT1, activity-based probe fluorescence polarization | inhibition, % at 2.79 µM | actives 1.3% (n = 370,000) | AID 652257, 2013;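 active = inhibition above about 21% made by adding two undisclosed values, limit read from the data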
HTRA1 inh – HTRA1 serine protease inhibitors, primary screen, biochemical, fluorescence polarization, HTS. Q92743. recombinant HTRA1, FP-rhodamine activity-based probe. inhibition, % at 5.96 µM. actives 0.5% (n = 340,000). AID 504803, 2011; in the data active = inhibition above about 36%;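 also: 0% = enzyme with DMSO and 100% = wells lacking enzyme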
SIAE inh – human SIAE inhibitors, primary screen, biochemical, fluorescence polarization, FP-Rh probe, 1536-well HTS. inhibition, % at 9.66 µM. actives 0.69% (n = 370,000). AID 1053197, 2014. SIAE FP-Rh probe binding;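 active = inhibition above a cutoff: mean of compounds within the control limits plus 3 SD of those, cut at about 17% in these data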;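 also: 0% = plate median of compound wells and 100% = probe without SIAE protein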
ABHD4 inh – ABHD4 inhibitors, primary screen, biochemical, fluorescence polarization, mouse; (Lyso)-N-acylphosphatidylethanolamine lipase (Mus musculus), Q8VD66; purified mABHD4, FP-Rh probe fluorescence polarization; inhibition, % at 8.92 µM; actives 0.54% (n = 370,000);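 active = inhibition exceeding the mean over every tested compound plus 3 SD, cut at about 30% in these data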;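 also: 0% = plate median of compound wells and 100% = S159A mutant with DMSO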
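Test system: mABHD4 protein | Buffer or medium: HEPES pH 7.0 buffer, 150 mM NaCl, 0.01% Pluronic F-127 | Probe or stimulus: FP-Rh fluorescent activity-based probe, added after compound pre-incubation | Timing: Pre-incubation 45 min, probe exposure 60 min, at 25 °C | Technique: Fluorescence polarization, excitation 525 nm, emission 598 nm, BODIPY TMR filters | Repeats: Single well per compound (singlicate)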
PAD4 inh – human PAD4 inhibitors, primary screen, biochemical, fluorescence polarization, 1536-well format | Protein-arginine deiminase type-4 (Homo sapiens), Q9UM07 | recombinant PAD4, RCA probe fluorescence polarization | inhibition, % at 6.36 µM | actives 0.41% (n = 330,000) | AID 485272, 2010;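 active = percent inhibition above a cutoff equal to the mean of all tested compounds plus 3 SD, cut at about 15% in these data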;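 also: 0% = PAD4 with RCA probe and DMSO and 100% = probe without PAD4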
Target sequence (Q9UM07 whole entry, looked up): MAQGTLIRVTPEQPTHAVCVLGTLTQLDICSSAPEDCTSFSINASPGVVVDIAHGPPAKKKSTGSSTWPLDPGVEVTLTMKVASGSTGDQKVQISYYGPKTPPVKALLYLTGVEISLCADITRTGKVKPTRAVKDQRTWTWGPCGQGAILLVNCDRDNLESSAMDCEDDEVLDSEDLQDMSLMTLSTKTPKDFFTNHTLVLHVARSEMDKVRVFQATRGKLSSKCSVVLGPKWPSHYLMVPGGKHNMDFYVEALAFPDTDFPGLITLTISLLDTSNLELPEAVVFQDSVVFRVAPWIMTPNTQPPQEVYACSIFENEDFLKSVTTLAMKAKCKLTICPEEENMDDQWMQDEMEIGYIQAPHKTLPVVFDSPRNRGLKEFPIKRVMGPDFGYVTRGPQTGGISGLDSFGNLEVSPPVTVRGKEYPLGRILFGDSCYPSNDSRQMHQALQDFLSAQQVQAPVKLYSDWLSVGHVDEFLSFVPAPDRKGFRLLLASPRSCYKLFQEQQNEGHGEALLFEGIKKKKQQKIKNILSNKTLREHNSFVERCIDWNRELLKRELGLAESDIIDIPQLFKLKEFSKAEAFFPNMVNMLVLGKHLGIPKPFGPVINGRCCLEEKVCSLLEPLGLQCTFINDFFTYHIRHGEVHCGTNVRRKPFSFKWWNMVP
TCR-CD3 inh – inhibitors of human TCR-CD3 interaction, primary screen, biochemical, fluorescence, TAMRA-labeled TCR probe; T-cell receptor (TCR); inhibition, % at 9.4 µM; AID 651800, 2012; actives 0.37% (n = 360,000); in the data active = inhibition above about 19%;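 also: recombinant mutant TCR 2C K166C tagged with TAMRA read by polarization; 0% = receptor in buffer alone and 100% = receptor with positive control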
PRMT1 inh conf – PRMT1 methyltransferase inhibitors, confirmation, biochemical, fluorescence polarization, triplicate; shares compounds with PRMT1 FP inh; recombinant His-PRMT1, activity-based probe fluorescence polarization; inhibition, % at 2.79 µM; actives 42% (n = 3,300); AID 687036, 2013;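 active = mean inhibition across replicates above the hit cutoff derived for the earlier primary screen, cut at about 22% in these data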
* marks the source's active call; other numbers are inactive results; nt = no result shown. Rows were chosen to be rich in hits. Some 2.9% of all compounds tested hit in one or more screens of this group.

SMILES | PRMT1 FP inh | HTRA1 inh | SIAE inh | ABHD4 inh | PAD4 inh | TCR-CD3 inh | PRMT1 inh conf
CC(=O)c1c(C)[nH]c(C(=O)OCC(=O)NNC(=O)c2ccc([N+](=O)[O-])cc2)c1C | -0.8 | -0.4 | -0.9 | -1.8 | -2.8 | 1.1 | nt
Cc1ccc(C(=O)NC2(O)C(=O)c3ccccc3C2=O)cc1C | 0.9 | 3.6 | 0.8 | 2.1 | 8.7 | -0.8 | nt
Nc1[nH]n2c(=O)cc(-c3ccccc3)nc2c1N=Nc1ccccc1 | 0.5 | 6.2 | -1.0 | 8.2 | -7.9 | -7.7 | nt
CCN=C1SC(CC(=O)NCc2ccccc2)C(=O)N1CC (centres undefined) | 78.4* | 3.2 | 1.5 | -4.8 | -3.2 | 7.5 | 5.5
Cc1cccc(/N=C/c2sc3ccccc3c2O)n1 | 36.6* | -5.5 | -16.1 | 3.0 | -13.2 | -16.0 | 15.4
COc1cc(N)c(Cl)cc1C(=O)OCC(=O)NCC1CCCCC1 | 33.9* | -19.3 | -0.6 | 4.2 | 1.3 | -2.0 | -7.6
CCN(CC)c1ccc(NC(=O)c2cccc(C)c2)cc1S(=O)(=O)Nc1ccccc1OC | 33.6* | -75.8 | -44.1 | -42.7 | -2.8 | 7.5 | 4.5
CCn1c(Cc2cccs2)nnc1SCC(=O)Nc1cccc2ccccc12 | 1.2 | nt | 3.2 | 6.3 | nt | nt | nt
Cc1ccc(S(=O)(=O)N(C)[C@H]2C[C@H]3c4[nH]c5cccc(-c6ccccc6)c5c4CCN3C(=O)[C@H]2[C@H](C)O)cc1 | -0.3 | nt | -4.3 | -1.7 | nt | -1.5 | nt
CC(C)(C)c1cc(C(=O)CCN2CCOCC2)cc(C(C)(C)C)c1O | 35.9* | -25.9 | -11.1 | -12.8 | 1.4 | 5.4 | 13.5
Cc1ccc(-n2c(SCC(N)=O)nnc2-c2cccnc2)c(C)c1 | 1.6 | 4.8 | 4.3 | 4.9 | 0.9 | 9.0 | nt
O=C1C(Cl)=C(NCCc2ccccc2)C(=O)c2ccccc21 | 65.8* | 27.2 | 0.4 | 22.8 | nt | -1.1 | 96.4*
O=[N+]([O-])c1ccc2c(c1Nc1ccccc1)=NC1(CCCCC1)N=2 | 1.6 | 15.0 | 3.5 | 7.4 | -2.8 | 6.7 | nt
CCc1ccc2nc(N(CCN(C)C)C(=O)c3ccc4ncsc4c3)sc2c1 | 42.6* | -4.7 | -2.9 | 9.3 | 11.2 | -6.0 | 2.8
O=C(Nc1nccs1)C(Br)C(Br)c1ccccc1 (centres undefined) | 64.8* | -7.0 | -1.6 | -3.8 | -5.8 | 0.1 | 59.5*
O=c1c2cc(Cl)ccc2oc2nc3n(c(=O)c12)CCCS3 | 63.3* | -3.5 | 3.4 | -1.1 | -0.3 | 1.4 | 52.1*
COc1ccc(NC(=O)c2ccc(NC(=O)CN3CCN(c4ccccc4O)CC3)cc2)cc1 | -5.8 | -2.5 | 11.1 | 2.7 | nt | 2.3 | nt
COC(=O)c1c(NC(=O)CN2C(=O)C(=O)N(CC(C)C)C2=O)sc2c1CCCCC2 | 57.8* | -14.3 | 0.1 | 1.9 | -2.2 | -1.1 | 8.4
CCOC(=O)N1C(=O)C[C@](Sc2ccc(OC)cc2)(C(=O)N2CCN(C(C)=O)CC2)[C@H]1c1ccc(OC)cc1 | 54.1* | nt | 5.3 | 3.7 | nt | nt | 45.8*
O=C(CSc1nccn(-c2cccc(F)c2)c1=O)Nc1ccc(Cl)cc1F | 74.5* | -4.2 | -4.6 | -5.7 | -1.5 | 3.8 | 69.5*
Cc1ccc(C2NCCS2)cc1 (centres undefined) | 32.3* | 1.5 | 1.2 | -9.3 | 0.2 | -9.2 | 8.0
O=C1CC(N2CCCCCC2)C(=O)N1c1ccc2c(c1)OCO2 (centres undefined) | 68.7* | 4.2 | -0.2 | 3.5 | -7.7 | -1.6 | 35.5*
O=C(OCC(=O)C12CC3CC(CC(C3)C1)C2)c1ccc(CO)cc1 | 1.1 | 0.8 | 3.3 | 2.9 | -1.5 | 2.5 | nt
O=C(Nc1cccc(F)c1)/C(=C/c1ccco1)NC(=O)c1ccco1 | 30.2* | -6.8 | 5.0 | 3.5 | -2.7 | -1.3 | 5.6
Cn1c(NC(=O)c2ccccc2)nc(Cc2ccccc2)c1-c1ccccc1 | -5.1 | nt | 6.0 | 4.2 | nt | nt | nt
SMILES | PRMT1 FP inh | HTRA1 inh | SIAE inh | ABHD4 inh | PAD4 inh | TCR-CD3 inh | PRMT1 inh conf
COC(=O)C(CC(=O)c1ccc(Br)cc1)n1nc(C)cc1C (centres undefined) | 76.9* | -2.8 | -5.8 | 4.9 | -2.2 | -8.0 | 7.5
COC(=O)c1ccc2nc(-c3ccco3)c(Cc3ccsc3)n2c1 | 32.5* | nt | 2.8 | 7.0 | nt | 7.7 | 37.4*
O=C(c1nnsc1S(=O)c1ccc(Cl)cc1)N1CCOCC1 (centres undefined) | 54.4* | 2.4 | 16.9 | 3.9 | nt | 4.4 | 65.7*
c1ccc(-c2cccc(CNc3nc(-c4ccccn4)nnc3-c3ccccc3)c2)cc1 | -0.2 | nt | -8.6 | 3.8 | nt | nt | nt
CCC(C)(C)n1nnnc1C(c1ccc(O)c(OC)c1)N1CCN(c2nc3ccccc3s2)CC1 (centres undefined) | 36.5* | -9.8 | 1.6 | -7.8 | -3.3 | 5.3 | 35.8*
CC(=O)Nc1ccc(SC(C)C(=O)NC(N)=O)cc1 (centres undefined) | 38.8* | 4.1 | 5.0 | -1.0 | 7.4 | -4.8 | 31.5*
CCOc1ccc(-n2cc(C(=O)Nc3cccc(OC)c3)c3cc(OC)c(OC)cc3c2=O)cc1 | -0.4 | -44.9 | -9.8 | -24.5 | 8.7 | 2.0 | nt
COc1ccc(NS(=O)(=O)c2cc(NC(=O)c3ccccc3F)ccc2N2CCCC2)cc1 | -1.2 | -18.6 | -2.4 | -12.1 | -6.8 | 0.4 | nt
Cc1ccc(OC(=O)N(C)C[C@H]2OCc3cn(nn3)CCCC(=O)N([C@@H](C)CO)C[C@@H]2C)cc1 | 4.9 | nt | 13.6 | 6.0 | nt | -1.0 | nt
O=C(CSc1nccn(-c2ccc(Br)cc2)c1=O)NCc1ccccc1 | 19.8 | -6.0 | -1.4 | -6.0 | 1.4 | 6.2 | nt
Cc1nc2ccccn2c1-c1ccnc(=S)[nH]1 | 78.9* | -1.7 | 5.5 | -2.4 | 13.6 | -2.8 | 38.2*
S=c1[nH]nc(-c2n[nH]c3c2CCC3)n1N=Cc1ccc(Br)s1 | 19.4 | nt | 8.1 | 3.5 | nt | nt | nt
CC(=O)c1sc2nsc(SCCN3CCCCC3)c2c1N | 27.1* | nt | 0.8 | 1.2 | -0.7 | -1.8 | 3.6
CSc1ccc(/C=N/NC(=O)CNc2ccc3ccccc3c2)cc1 | 28.8* | 9.4 | 14.7 | -4.7 | -2.2 | 2.2 | 11.3
COC(=O)[C@]12C[C@H](CC(=O)N3CCSCC3)C(=O)N(Cc3ccc4c(c3)OCO4)C1=C[C@H](C(C)C)O[C@@H]2C1CC1 | 2.2 | nt | 0.3 | -1.1 | nt | nt | nt
O=C1c2ccccc2C(=O)N1SC1CCCCC1 | 63.4* | 4.4 | 1.0 | 6.0 | -4.3 | 7.2 | 73.5*
CCOC(=O)C1=C(C)N=c2s/c(=C\c3ccc(OCC(=O)O)cc3)c(=O)n2C1c1ccccc1OC (centres undefined) | 16.9 | -17.8 | -2.7 | -11.8 | 4.7 | -0.7 | nt
O=C1NC(c2ccco2)Nc2sc3c(c21)CCN(Cc1ccccc1)C3 (centres undefined) | 31.2* | 6.0 | -7.3 | -1.9 | -4.7 | -6.3 | -1.5

Assay outcomes: PubChem BioAssay, The Scripps Research Institute Molecular Screening Center
